Measured values from ChEMBL document CHEMBL1126734, “Synthesis of phosphocholine and quaternary amine ether lipids and evaluation of in vitro antineoplastic activity” (1993).

Experiments:
HL-60 [1] = assay: Standard thymidine incorporation assay (TdR) was carried out for 48 hr and involved a 24-h pulse of [3H]- thymidine (n=1) and ID50 value was evaluated; format: functional; conditions: Homo sapiens, read-out: ID50 (the source's name)
In short: (§1)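 HL-60 human promyelocytic leukemia cells in RPMI 1640 with 10% heat-inactivated FBS, 37 °C, 5% CO2. Log-phase cells seeded at 5 × 10^4/well with inhibitor dilutions from ethanol stocks (1 or 10 mg/mL). At 24 h, pulsed with 1.0 μCi [methyl-3H]thymidine (6.7 Ci/mmol) for a further 24 h. Harvested onto glass fiber filters and counted by liquid scintillation as % of control. Quadruplicate determinations. Values in μM.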

HL-60 [2] = assay: Standard thymidine incorporation assay (TdR) was carried out for 48 hr and involved a 24-h pulse of [3H]- thymidine (n=2) and ID50 value was evaluated; format: functional; conditions: Homo sapiens, read-out: ID50 (the source's name); in short: as §1
HL-60 [3] = assay: Standard thymidine incorporation assay (TdR) was carried out for 48 hr with an 8 hr pulse of [3H]- thymidine (TdR8) (n=4) and ID50 value was evaluated; format: functional; conditions: Homo sapiens, read-out: ID50 (the source's name)
In short: (§2)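 HL-60 leukemia suspension cultures grown in RPMI 1640/10% FBS at 37 °C, 5% CO2. Cells seeded at 5 × 10^4/well with inhibitors diluted from ethanol stocks. 48-h exposure, with 1.0 μCi [methyl-3H]thymidine (6.7 Ci/mmol) added for the last 8 h. Filter-harvested cells counted by liquid scintillation, uptake expressed as percent of control. Quadruplicate determinations. Results in μM.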

HL-60 [4] = assay: Trypan blue exclusion assay (TB) was carried out for 48 h and the in vitro ID50 value was evaluated in the HL-60 leukemic cell system (n=3); format: functional; conditions: Homo sapiens, HL-60, 48 h; read-out: ID50 (the source's name)
In short: (§3)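 HL-60 human promyelocytic leukemia cells were grown in suspension in RPMI 1640 with 10% heat-inactivated FBS, penicillin/streptomycin, 2 mM L-glutamine and 0.22% NaHCO3 at 37 °C under 5% CO2. Cells at 5 × 10^5/mL were exposed to various inhibitor concentrations diluted from ethanol stocks into medium for 48 h. Trypan blue in PBS was then added and viable cells were counted by hemocytometer. Triplicate determinations; values in μM.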

HL-60 [5] = assay: Standard thymidine incorporation assay (TdR) was carried out for 48 hr with an 8 hr pulse of [3H]- thymidine (TdR8) (n=1) and ID50 value was evaluated; format: functional; conditions: Homo sapiens, read-out: ID50 (the source's name); in short: as §2
HL-60 [6] = assay: Trypan blue exclusion assay (TB) was carried out for 48 hr and the in vitro ID50 value was evaluated in the HL-60 leukemic cell system (n=1); format: functional, Homo sapiens; conditions: read-out: ID50 (the source's name); in short: as §3
HL-60 [7] = assay: Trypan blue exclusion assay (TB) was carried out for 48 hr and the in vitro ID50 value was evaluated in the HL-60 leukemic cell system (n=2); format: functional; conditions: Homo sapiens, HL-60, 48 h; read-out: ID50 (the source's name); in short: as §3
HL-60 [8] = assay: Standard thymidine incorporation assay (TdR) was carried out for 48 hr and involved a 24-h pulse of [3H]- thymidine (n=3) and ID50 value was evaluated; format: functional; conditions: Homo sapiens, read-out: ID50 (the source's name); in short: as §1
HL-60 [9] = assay: Standard thymidine incorporation assay (TdR) was carried out for 48 hr with an 8 hr pulse of [3H]- thymidine (TdR8) (n=3) and ID50 value was evaluated; format: functional; conditions: Homo sapiens, read-out: ID50 (the source's name); in short: as §2
HL-60 [10] = assay: Trypan blue exclusion assay (TB) was carried out for 48 hr and the in vitro ID50 value was evaluated in the HL-60 leukemic cell system (n=4); format: functional; conditions: Homo sapiens, HL-60, 48 h; read-out: ID50 (the source's name); in short: as §3
HL-60 [11] = assay: Standard thymidine incorporation assay (TdR) was carried out for 48 hr and involved a 24-h pulse of [3H]- thymidine (n=5) and ID50 value was evaluated; format: functional; conditions: Homo sapiens, read-out: ID50 (the source's name); in short: as §1
HL-60 [12] = assay: Trypan blue exclusion assay (TB) was carried out for 48 hr and the in vitro ID50 value was evaluated in the HL-60 leukemic cell system (n=9); format: functional; conditions: Homo sapiens, HL-60, 48 h; read-out: ID50 (the source's name); in short: as §3
HL-60 [13] = assay: Standard thymidine incorporation assay (TdR) was carried out for 48 hr with an 8 hr pulse of [3H]- thymidine (TdR8) (n=7) and ID50 value was evaluated; format: functional; conditions: Homo sapiens, read-out: ID50 (the source's name); in short: as §2
HL-60 [14] = assay: Standard thymidine incorporation assay (TdR) was carried out for 48 h and involved a 24-h pulse of [3H]- thymidine (n=6) and ID50 value was evaluated; format: functional; conditions: Homo sapiens, read-out: ID50 (the source's name); in short: as §1

In the case of CCCCCCCCCCCCCCCCSCC[n+]1ccccc1, the IC50 (HL-60 [1]) is reported as 2.28 µM.

In the case of CCCCCCCCCCCCCCCCOCC(CSCC[N+](C)(C)C)OC (stereo not drawn), the IC50 (HL-60 [2]) is reported as 2.4 µM, the IC50 (HL-60 [3]) is reported as 1850 nM and the IC50 (HL-60 [4]) is reported as 2230 nM.

In the case of CCCCCCCCCCCCCCCCSCC(COC)C[N+](C)(C)CCCO (stereo not drawn), the IC50 (HL-60 [1]) is reported as 3.46 µM.

For CCCCCCCCCCCCCCCCSCC(C[N+](C)(C)C)OCCCCC (stereo not drawn), the IC50 (HL-60 [5]) was 5.02 µM, the IC50 (HL-60 [6]; Homo sapiens, HL-60, 48 h) was 6.14 µM and the IC50 (HL-60 [1]) was 4.97 µM.

Work on CCCCCCCCCCCCCCCCOCC(COP(=O)(O)OCCNC(C)C)OCC (stereo not drawn) yielded an IC50 (HL-60 [6]; Homo sapiens, HL-60, 48 h) of 4.7 µM.

Compound CCCCCCCCCCCCCCCCCC(=O)NCCOP(=O)([O-])OCC[N+](C)(C)C has an IC50 (HL-60 [2]) of 7.02 µM, an IC50 (HL-60 [3]) of 5730 nM and an IC50 (HL-60 [7]) of 4.56 µM.

Compound CCCCCCCCCCCCCCCCCC(=O)N(C)CC(COP(=O)([O-])OCC[N+](C)(C)C)OC (stereo not drawn) has an IC50 (HL-60 [2]) of 4.02 µM, an IC50 (HL-60 [3]) of 3440 nM and an IC50 (HL-60 [4]) of 3970 nM.

Compound CCCCCCCCCCCCCCCCCCOCC(C[N+]1(C)CCOCC1)OCC (stereo not drawn) has an IC50 (HL-60 [2]) of 3.92 µM and an IC50 (HL-60 [6]; Homo sapiens, HL-60, 48 h) of 2.92 µM.

For CCCCCCCCCCCCCCCCSCCC[N+]1(C)CCC(O)C1 (stereo not drawn), the IC50 (HL-60 [1]) was 3.77 µM.

CCCCCCCCCCCCCCCCCC(=O)NCCCOP(=O)([O-])OCC[n+]1ccccc1 gave an IC50 (HL-60 [8]) of 4.33 µM and an IC50 (HL-60 [4]) of 4160 nM.

For CCCCCCC(=O)CCCCCCCCCOCC(COP(=O)([O-])OCC[N+](C)(C)C)OCC (stereo not drawn), the IC50 (HL-60 [2]) was 21.9 µM and the IC50 (HL-60 [7]) was 13 µM.

Work on CCCCCCCCCCCCCCCCSCC(C[N+](C)(C)CCO)OC (stereo not drawn) yielded an IC50 (HL-60 [9]) of 3.37 µM, an IC50 (HL-60 [10]) of 3.86 µM and an IC50 (HL-60 [11]) of 4.34 µM.

Work on CCCCCCCCCCCCCCCCSCC(COP(=O)([O-])OCC[N+](C)(C)C)OCC (stereo in doubt; 2) yielded an IC50 (HL-60 [6]) of 2.25 µM, an IC50 (HL-60 [9]) of 3.11 µM and an IC50 (HL-60 [8]) of 2.19 µM.

For CCCCCCCCCCCCCCCCCCCC(=O)NCC(COP(=O)([O-])OCC[N+](C)(C)C)OCC (stereo not drawn), the IC50 (HL-60 [2]) was 3.39 µM, the IC50 (HL-60 [3]) was 2710 nM and the IC50 (HL-60 [4]) was 3170 nM.

In the case of CCCCCCCCCCCCCCCCSCC(COP(=O)([O-])OCC[N+](C)(C)C)OCCC (stereo not drawn), the IC50 (HL-60 [2]) is reported as 2.19 µM and the IC50 (HL-60 [4]) is reported as 2730 nM.

CCCCCCCCCCCCCCCCCCSCC(C[N+](C)(C)CCCO)OC (stereo not drawn) gave an IC50 (HL-60 [12]) of 2930 nM, an IC50 (HL-60 [13]) of 2460 nM and an IC50 (HL-60 [14]) of 3.51 µM.

CCCCCCCCCCCCCCCCSCC(C[N+](C)(C)CCO)OCCCCCC (stereo not drawn) showed an IC50 (HL-60 [1]) of 7.15 µM.

In the case of CCCCCCCCCCCCCCCCOCC(COCCCC[N+](C)(C)CCCO)OC (stereo not drawn), the IC50 (HL-60 [2]) is reported as 1.98 µM, the IC50 (HL-60 [3]) is reported as 1210 nM and the IC50 (HL-60 [4]) is reported as 1830 nM.

CCCCCCCCCCCCSCC(C[N+](C)(C)C)OC (stereo not drawn) was tested, and the IC50 (HL-60 [1]) was 2.26 µM.

Work on CCCCCCCCCCCCCCCCSCCOP(=O)([O-])OCC[N+](C)(C)C yielded an IC50 (HL-60 [6]; Homo sapiens, HL-60, 48 h) of 4.15 µM and an IC50 (HL-60 [1]) of 5.16 µM.
